The source made the active and inactive calls. The rule behind the calls is not given here.

Experiment [1] concerns MCF7. Nature of the experiment: Antiproliferative activity against human MCF7 cells assessed as reduction in cell viability after 72 hrs by MTT assay. The class given is functional, cell-based. Summed up:
(§1)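 Cells grown in DMEM/1640 with 10% FBS, seeded at about 4×10^3 per well and held 24 h at 37 °C, 5% CO2. Compounds diluted in medium or DMSO were added for 72 h, then MTT ([…]) was added for 3.5 h at 37 °C. Formazan was dissolved in DMSO and read at 492 nm against 630 nm. Triplicate wells, three runs, IC50 calculated.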

In experiment [2] the test system is A549. Kind of experiment: Antiproliferative activity against human A549 cells assessed as reduction in cell viability after 72 hrs by MTT assay. The class given is functional, cell-based. The following applies: A549, 72 h. Summed up: as §1
In experiment [3] the test system is HeLa. Nature of the experiment: Antiproliferative activity against human HeLa cells assessed as reduction in cell viability after 72 hrs by MTT assay. The class given is functional, cell-based. Summed up:
as §1

Experiment [4] has as its target Hepatocyte growth factor receptor (Homo sapiens, UniProt P08581). Nature of the experiment: Inhibition of cMET (unknown origin) using FAM-labeled peptide as substrate pre-incubated for 5 to 10 mins followed by substrate addition and measured after 30 to 60 mins by mobility shift assay.
Experiment [5] has as its system HeLa. Nature of the experiment: Induction of apoptosis in human HeLa cells assessed as increase in apoptotic bodies at 1 to 5 ug/L after 12 hrs by acridine orange staining based assay. Format: functional, cell-based. In short, it runs like this: (§2)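 HeLa cells were treated at 1 and 5 µg/L for 12 h, then stained with acridine orange. Morphology was compared with untreated control cells, scoring cytoplasmic contraction, membrane swelling and apoptotic bodies.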

The test system of experiment [6] is HeLa. Nature of the experiment: Antiproliferative activity against human HeLa cells assessed as inhibition of cell proliferation at 1.23 umol/L after 72 hrs by MTT assay relative to control. Format: functional. In short, it runs like this: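 Cells were cultured in medium with 10% FBS and seeded near 4×10^3 per well, 24 h before dosing. MTT (5 µg/mL) was added for 3.5 h at 37 °C, formazan dissolved in DMSO, and absorbance read at 492/630 nm.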

The subject of experiment [7] is HeLa. Kind of experiment: Induction of apoptosis in human HeLa cells assessed as membrane swelling at 1 to 5 ug/L after 12 hrs by acridine orange staining based assay. Format: functional, cell-based. Summed up:
as §2

For experiment [8], the system named is HeLa. Kind of experiment: Potency index, ratio of golvatinib IC50 to test compound IC50 for antiproliferative activity against human HeLa cells. The class given is functional.
Experiment [9] deals with A549. Kind of experiment: Potency index, ratio of golvatinib IC50 to test compound IC50 for antiproliferative activity against human A549 cells. Format: functional.
Experiment [10] concerns HeLa. Nature of the experiment: Induction of apoptosis in human HeLa cells after 12 hrs by acridine orange staining based assay. The class given is functional, cell-based. In short, it runs like this:
as §2

Experiment [11] relates to MCF7. Nature of the experiment: Potency index, ratio of golvatinib IC50 to test compound IC50 for antiproliferative activity against human MCF7 cells. The class given is functional.
In experiment [12] the test system is HeLa. Nature of the experiment: Induction of apoptosis in human HeLa cells assessed as cytoplasmic contraction at 1 to 5 ug/L after 12 hrs by acridine orange staining based assay. Format: functional, cell-based. In short, it runs like this: as §2
The mark [13] stands for this setting: Homo sapiens, MCF7, 72 h, read-out: IC50.
Setting [14] is: Homo sapiens, HeLa, 72 h, read-out: IC50.

Chain of Hepatocyte growth factor receptor (P08581 whole entry): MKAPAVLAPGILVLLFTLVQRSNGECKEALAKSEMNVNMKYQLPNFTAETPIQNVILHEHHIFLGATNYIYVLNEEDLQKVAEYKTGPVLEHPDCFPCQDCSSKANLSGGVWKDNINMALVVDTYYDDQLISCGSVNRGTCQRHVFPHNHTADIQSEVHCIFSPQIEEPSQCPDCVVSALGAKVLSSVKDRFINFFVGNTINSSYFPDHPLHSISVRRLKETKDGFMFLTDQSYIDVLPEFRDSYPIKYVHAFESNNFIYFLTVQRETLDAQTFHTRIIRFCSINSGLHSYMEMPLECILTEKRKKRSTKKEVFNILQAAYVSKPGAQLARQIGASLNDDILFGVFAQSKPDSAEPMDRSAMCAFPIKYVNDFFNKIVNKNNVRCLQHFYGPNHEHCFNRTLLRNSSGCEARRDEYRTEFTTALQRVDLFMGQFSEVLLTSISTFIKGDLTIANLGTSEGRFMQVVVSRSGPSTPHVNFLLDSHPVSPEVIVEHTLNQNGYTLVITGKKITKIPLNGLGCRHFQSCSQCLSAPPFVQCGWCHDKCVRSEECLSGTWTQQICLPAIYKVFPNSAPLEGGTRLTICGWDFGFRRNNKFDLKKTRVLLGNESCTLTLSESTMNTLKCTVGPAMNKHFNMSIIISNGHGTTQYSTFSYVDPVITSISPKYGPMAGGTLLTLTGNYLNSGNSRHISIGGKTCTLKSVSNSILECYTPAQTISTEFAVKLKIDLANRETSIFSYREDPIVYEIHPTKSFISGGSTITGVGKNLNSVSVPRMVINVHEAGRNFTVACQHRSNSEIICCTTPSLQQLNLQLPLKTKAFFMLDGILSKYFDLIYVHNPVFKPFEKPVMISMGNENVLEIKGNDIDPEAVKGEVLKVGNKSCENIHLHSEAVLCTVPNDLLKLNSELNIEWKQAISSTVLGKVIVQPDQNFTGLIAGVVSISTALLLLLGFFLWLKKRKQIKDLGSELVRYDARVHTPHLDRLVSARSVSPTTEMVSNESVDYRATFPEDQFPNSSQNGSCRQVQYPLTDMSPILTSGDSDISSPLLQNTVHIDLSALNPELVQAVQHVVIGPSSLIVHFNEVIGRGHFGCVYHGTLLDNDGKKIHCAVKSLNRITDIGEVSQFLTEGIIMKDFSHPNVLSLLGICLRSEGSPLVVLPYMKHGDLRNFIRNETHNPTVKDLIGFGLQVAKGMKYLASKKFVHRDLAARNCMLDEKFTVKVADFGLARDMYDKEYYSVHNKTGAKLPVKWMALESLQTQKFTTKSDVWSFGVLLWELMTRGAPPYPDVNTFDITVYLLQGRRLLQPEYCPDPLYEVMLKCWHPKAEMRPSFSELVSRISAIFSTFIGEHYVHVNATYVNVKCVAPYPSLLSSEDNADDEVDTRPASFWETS

On to `CCCNC(=O)c1cc(Oc2ccc(NC(=O)c3nn(-c4ccccc4OC(F)(F)F)c(=O)cc3C)cc2F)ccn1`, for which the IC50 in [1] (setting [13]) came out at 7.42 µM; in experiment [2] it was 4.22 µM; in experiment [3] (setting [14]), 3.69 µM.

Take `Cc1cc(=O)n(-c2ccc(Br)cc2F)nc1C(=O)Nc1ccc(Oc2ccnc(C(=O)NCCc3cccs3)c2)cc1`: the IC50 amounted to 969 µM in [1] (setting [13]), 585 µM in experiment [2] and 387 µM in experiment [3] (setting [14]).

Take `Cc1cc(=O)n(-c2ccccc2OC(F)(F)F)nc1C(=O)Nc1ccc(Oc2ccnc(C(=O)NCCc3cccs3)c2)cc1`: the 50% inhibitory concentration (IC50) result in experiment [1] (mcf7) was “Not Active”; in [2], 876 µM; in experiment [3] (setting [14]), 434 µM.

Turning to `CCCNC(=O)c1cc(Oc2ccc(NC(=O)c3nn(-c4ccc(Br)cc4F)c(=O)cc3C)cc2F)ccn1`, the values for the IC50 entry in experiment [1] (mcf7), in [2] and in experiment [3] (setting [14]) were “Not Active”, 235 µM and 53.5 µM, respectively.

`CCNC(=O)c1cc(Oc2ccc(NC(=O)c3nn(-c4ccc(C)cc4)c(=O)cc3C)cc2)ccn1`: the half-maximal inhibitory concentration (IC50) is 51.2 µM in experiment [1] (setting [13]), 11.6 µM in experiment [2] and 10.7 µM in experiment [3] (setting [14]).

In the case of `CCCNC(=O)c1cc(Oc2ccc(NC(=O)c3nn(-c4ccc(C)cc4)c(=O)cc3C)cc2F)ccn1`, the IC50 came out at 34.6 µM in experiment [1] (setting [13]), 18 µM in experiment [2] and 14.2 µM in [3] (setting [14]).

`CCNC(=O)c1cc(Oc2ccc(NC(=O)c3nn(-c4cccc(F)c4)c(=O)cc3C)cc2)ccn1`: the IC50 in experiment [1] (setting [13]) was 18.9 µM; in [2], 7.41 µM; in [3] (setting [14]), 6.87 µM.

On to `CCCNC(=O)c1cc(Oc2ccc(NC(=O)c3nn(-c4cccc(F)c4)c(=O)cc3C)cc2F)ccn1`, for which the IC50 turned out to be 13.3 µM in [1] (setting [13]), 7.02 µM in experiment [2] and 6.66 µM in [3] (setting [14]).

In the case of `CCCNC(=O)c1cc(Oc2ccc(NC(=O)c3nn(-c4cccc(C(F)(F)F)c4)c(=O)cc3C)cc2F)ccn1`, the concentration for half-maximal inhibition (IC50) was found to be 30 µM in experiment [1] (setting [13]), 9.24 µM in [2] and 8 µM in [3] (setting [14]).

For the molecule `Cc1cc(=O)n(-c2cccc(C(F)(F)F)c2)nc1C(=O)Nc1ccc(Oc2ccnc(C(=O)NCCc3cccs3)c2)cc1`, the values for the 50% inhibitory concentration (IC50) result in [1] (mcf7), in [2] and in experiment [3] (setting [14]) were “Not Active”, 722 µM and 885 µM, respectively.

As to `CNC(=O)c1cc(Oc2ccc(NC(=O)c3nn(-c4ccccc4)c(=O)cc3C)cc2F)ccn1`, the IC50 entry in [1] (mcf7) is “Not Active”; in [2], 40.8 µM; in experiment [3] (hela), “Not Active”.

Regarding `CCNC(=O)c1cc(Oc2ccc(NC(=O)c3nn(-c4ccc(Br)cc4F)c(=O)cc3C)cc2)ccn1`, the half-inhibitory concentration (IC50) was 35.1 µM in experiment [1] (setting [13]), 34.5 µM in [2] and “Not Active” in experiment [3] (hela).

As for `Cc1ccc(-n2nc(C(=O)Nc3ccc(Oc4ccnc(C(=O)NCCCN5CCOCC5)c4)cc3)c(C)cc2=O)cc1`, the concentration for half-maximal inhibition (IC50) in experiment [4] was greater than 10 µM; in experiment [1] (setting [13]), 3.57 µM; in experiment [2], 2.94 µM; in experiment [3] (setting [14]) it was 1.92 µM.

With `CCNC(=O)c1cc(Oc2ccc(NC(=O)c3nn(-c4ccccc4OC(F)(F)F)c(=O)cc3C)cc2)ccn1`, the results for the concentration for half-maximal inhibition (IC50) in [1] (setting [13]), in experiment [2] and in experiment [3] (setting [14]) were 15.5 µM, 5.28 µM and 3.99 µM, respectively.

Regarding `Cc1cc(=O)n(-c2ccc(Br)cc2F)nc1C(=O)Nc1ccc(Oc2ccnc(C(=O)NCCCN3CCOCC3)c2)cc1`, the half-inhibitory concentration (IC50) was greater than 10 µM in [4], 8.23 µM in experiment [1] (setting [13]), 6.83 µM in experiment [2] and 4.25 µM in [3] (setting [14]).

On to `Cc1cc(=O)n(-c2ccccc2OC(F)(F)F)nc1C(=O)Nc1ccc(Oc2ccnc(C(=O)NCCCN3CCOCC3)c2)cc1`, for which the half-inhibitory concentration (IC50) in [4] is 0.807 µM; in experiment [1] (setting [13]) it was 2.59 µM; in experiment [2], 1.03 µM; in experiment [3] (setting [14]), 1.15 µM. For the same molecule, the result in experiment [5], in [7] and in experiment [12] was Active. Moreover, the inhibition at 1.23 µM in experiment [6] is greater than 50%. For the same molecule, the “Ratio IC50” value in [8], in [9] and in experiment [11] was 2.6 - 6.95 throughout. Moreover, the Activity result in [10] and in experiment [3] was “Dose-dependent effect” each time.

In the case of `CNC(=O)c1cc(Oc2ccc(NC(=O)c3nn(-c4ccccc4Cl)c(=O)cc3C)cc2F)ccn1`, the IC50 in [1] (setting [13]) stood at 136 µM; in experiment [2] it was 11.8 µM; in experiment [3] (setting [14]), 9.87 µM.

`CCNC(=O)c1cc(Oc2ccc(NC(=O)c3nn(-c4cccc(C(F)(F)F)c4)c(=O)cc3C)cc2)ccn1`: the values for the IC50 in [1] (setting [13]), in experiment [2] and in [3] (setting [14]) were 40.6 µM, 10 µM and 10.7 µM, respectively.

On to `CCNC(=O)c1cc(Oc2ccc(NC(=O)c3nn(-c4ccccc4C)c(=O)cc3C)cc2)ccn1`, for which the IC50 in experiment [1] (setting [13]) stood at 44.3 µM; in experiment [2] it was 34.8 µM; in experiment [3] (setting [14]), 27.3 µM.

Regarding `CN1CCN(C2CCN(C(=O)Nc3cc(Oc4ccc(NC(=O)C5(C(=O)Nc6ccc(F)cc6)CC5)c(F)c4)ccn3)CC2)CC1` [GOLVATINIB], the half-maximal inhibitory concentration (IC50) in [1] (setting [13]) came to 20.6 µM; in experiment [2], 6.89 µM; in experiment [3] (setting [14]), 4.14 µM. In addition, the inhibition at 1.23 µM in experiment [6] came out at 20%.

In the case of `CNC(=O)c1cc(Oc2ccc(NC(=O)c3nn(-c4cccc(C(F)(F)F)c4)c(=O)cc3C)cc2F)ccn1`, the IC50 was determined as 45.8 µM in experiment [1] (setting [13]), 10.2 µM in experiment [2] and 11.8 µM in [3] (setting [14]).

As to `Cc1cc(=O)n(-c2cccc(C(F)(F)F)c2)nc1C(=O)Nc1ccc(Oc2ccnc(C(=O)NCCCN3CCOCC3)c2)cc1`, the IC50 in experiment [4] was greater than 10 µM; in experiment [1] (setting [13]), 5.21 µM; in experiment [2], 2.5 µM; in [3] (setting [14]), 1.65 µM.

Take `Cc1ccc(-n2nc(C(=O)Nc3ccc(Oc4ccnc(C(=O)NCCc5cccs5)c4)cc3)c(C)cc2=O)cc1`: the values for the IC50 result in [1] (mcf7), in [2] and in experiment [3] (setting [14]) were “Not Active”, 965 µM and 660 µM, respectively.

For `CCCNC(=O)c1cc(Oc2ccc(NC(=O)c3nn(-c4ccccc4C)c(=O)cc3C)cc2F)ccn1`, the figures for the concentration for half-maximal inhibition (IC50) in [1] (setting [13]), in [2] and in [3] (setting [14]) were 39.6 µM, 25.7 µM and 24.6 µM, respectively.

Values taken from ChEMBL document CHEMBL4627334, “Design, synthesis and biological evaluation of 4-(pyridin-4-yloxy)benzamide derivatives bearing a 5-methylpyridazin-3(2H)-one fragment” (Bioorg Med Chem Lett, 2020).
